# Assay outcomes: PubChem BioAssay, several laboratories
# GalR3 antagonist = blocks the human galanin receptor 3; HEK293 GalR3-CNG cAMP membrane potential fluorescence; galR3 body fused to GalR1 C-terminus; O60755; inhibition, % at 3 µM; 0.44% of 360,000 active;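 active = inhibition above the screen-wide average plus 3 SD, cut at about 13% in these data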;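 also: forskolin and galanin both at EC90 stimulate the cells; cAMP rise reported by CNG channel membrane potential dye signal; 0% = forskolin plus galanin with DMSO and 100% = forskolin alone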
# Target sequence (O60755 1-299 limits assumed): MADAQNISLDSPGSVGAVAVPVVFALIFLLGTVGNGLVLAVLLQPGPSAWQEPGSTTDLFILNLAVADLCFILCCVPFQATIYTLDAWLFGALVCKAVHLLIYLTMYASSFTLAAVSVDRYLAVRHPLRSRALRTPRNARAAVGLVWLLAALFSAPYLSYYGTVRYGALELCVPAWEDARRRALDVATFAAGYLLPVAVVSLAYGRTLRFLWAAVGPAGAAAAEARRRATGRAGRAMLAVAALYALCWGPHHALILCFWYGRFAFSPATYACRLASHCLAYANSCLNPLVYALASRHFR
# NR1D1 modulator = modulators of human Rev-erb alpha DNA binding; P20393; Rev-erbα–FITC-DNA binding, fluorescence polarization, 90 min; activity, % at 10 µM; 0.79% of 370,000 active; AID 1259318;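 active = activity above about 14%, limit read from the data; passing the limit was not always enough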;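 also: 0% = DMSO wells with 35 nM protein and 100% = DMSO wells with 750 nM protein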
# PG9 Ab binder = small molecules binding HIV-1 gp120 antibody PG9 | 0.43% of 360,000 active | TR-FRET gp120-PG9 antibody binding | inhibition, % at 6.7 µM; in the data active = inhibition above about 8.5%
# NR2E3 ag-1 = NR2E3 (human) agonism; Q9Y5X4; GST-NR2E3/biotin-RetCOR TR-FRET, 1536-well; inhibition of corepressor binding, % at 4.78 µM; 0.12% of 320,000 active;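 active = percent inhibition above the cutoff of mean plus 3 SD of all tested compounds, set per screening campaign, cut at about 20% in these data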;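 also: 0% = DMSO wells and 100% = biotin wells as full block of FRET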
# Target sequence (Q9Y5X4 whole entry, looked up): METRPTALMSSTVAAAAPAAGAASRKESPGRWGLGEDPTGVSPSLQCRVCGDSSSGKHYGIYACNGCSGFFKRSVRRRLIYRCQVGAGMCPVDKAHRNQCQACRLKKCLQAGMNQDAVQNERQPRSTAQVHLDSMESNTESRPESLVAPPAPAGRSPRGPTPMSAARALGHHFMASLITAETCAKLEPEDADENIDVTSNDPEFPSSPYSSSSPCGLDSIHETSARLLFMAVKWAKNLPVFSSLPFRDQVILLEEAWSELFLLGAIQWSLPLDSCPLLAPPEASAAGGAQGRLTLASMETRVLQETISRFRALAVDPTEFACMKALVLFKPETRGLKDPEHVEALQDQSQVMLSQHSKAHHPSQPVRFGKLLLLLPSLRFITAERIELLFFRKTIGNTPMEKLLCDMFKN
#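 Material: NR2E3–RetCOR corepressor complex / Incubation: Compound–protein incubation for 5 h at 4 °C / Dosing: compound at 4.8 µM, single dose / Detection: time-resolved FRET / Benchmarks: high control biotin, low control 0.6% DMSO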
# NR2E3 ag-2 = human photoreceptor-specific nuclear receptor agonism; Q9Y5X4; CHO-S Gal4-NCOR/VP16-NR2E3 two-hybrid, luciferase; inhibition of corepressor binding, % at 3.98 µM; 0.35% of 360,000 active; AID 602229;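 active = inhibition above the mean of all tested compounds plus 3 SD, cut at about 70% in these data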;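 also: 0% = DMSO with NR2E3 transfected cells and 100% = cells lacking NR2E3 construct; higher means lower luciferase signal from less NR2E3 corepressor binding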
# GalR3 antag conf = GalR3 (human) antagonism, confirmation | shares compounds with GalR3 antagonist | HEK293 GalR3 CNG cAMP biosensor, membrane potential fluorescence; galR3 fused to GalR1 carboxy tail; challenged with forskolin and galanin at EC90 | inhibition, % at 3 µM | 59% of 1,600 active;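 active = inhibition above the primary screen's cutoff, the mean inhibition of all screened compounds plus 3 SD, cut at about 13% in these data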;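 also: 0% = forskolin plus galanin and 100% = forskolin alone with DMSO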
# CNG parental = acts as nonspecific agonist in parental HEK-CNG cells; shares compounds with GalR3 antagonist; HEK293-CNG parental cells, cAMP membrane potential fluorescence; normalised: DMSO wells 0%, forskolin wells 100%; activation, % at 3 µM; 10% of 1,600 active; in the data active = activation above about 1.3%
# Numbers without * were called inactive; . = not tested or not shown; ! = not confirmed by another sample. Most compounds without a hit are left out; they make up all but 1.8% or so of the library.
SMILES,GalR3 antagonist,NR1D1 modulator,PG9 Ab binder,NR2E3 ag-1,NR2E3 ag-2,GalR3 antag conf,CNG parental
O=C(NC1CCN(Cc2ccccc2)CC1)c1ccc(S(=O)(=O)NCc2ccco2)cc1,62.8*,-1.1,-0.4,0.1,-6.9,52.2*,0.3
CCOC(=O)CC[C@@]1(C(=O)OCC)C[C@@H](CC(=O)N2CCSCC2)C(=O)N2CCCC=C21,.,0.2,.,.,.,.,.
COC(=O)[C@H](C(C)C)N1CCc2nnn(CC3CCCCC3)c2-c2cc(F)ccc2S1(=O)=O,.,-7.3,.,.,.,.,.
Cn1cnc([N+](=O)[O-])c1S(=O)(=O)c1ccc(Cl)cc1,12.7*,-3.0,-0.1,.,10.8,1.3,0.2
COc1cc(/C=N/NC(N)=O)ccc1OCC(=O)Nc1ccc(C)c(C)c1,24.0*,-1.0,-1.8,-1.9,25.1,31.9*,-1.5
CCN(CC)c1ccc(/C=C2\SC(N)=NC2=O)cc1,-9.6,19.8,-31.5,.,4.7,.,.
O=C(Nc1ccc(S(=O)(=O)N2CCCCC2)cc1)c1ccncc1,-1.5,-5.6,-4.1,-4.7,39.5,.,.
O=c1oc2ccccc2c2c1C(c1ccc(Cl)cc1)Nc1ccc3ccccc3c1-2 (stereo unspecified),15.3*,6.9,0.3,3.7,-17.3,-2.2,-0.1
COC(=O)[C@]12C[C@H](CC(=O)NCC34CC5CC(CC(C5)C3)C4)C(=O)N(CCC3=CCCCC3)C1=C[C@H](C(C)C)O[C@@H]2C1CC1,.,0.3,.,.,.,.,.
COC(=O)[C@H](C(C)C)N(CCc1cn(Cc2ccccc2)nn1)S(=O)(=O)c1ccccc1Br,.,1.0,.,.,.,.,.
Cc1ccc2c(c1)C1C3CCC(C3)C1S(=O)N2 (stereo unspecified),18.0*,-4.5,-2.0,0.7,-29.3,4.2,-0.1
CC1(CSc2ccccc2)CC(=O)N1 (stereo unspecified),20.9*,3.2,-0.5,.,-5.3,28.6*,0.1
Cc1ccc(-c2nc3ncccc3o2)cc1NC(=O)c1cccs1,-3.0,2.9,1.7,-4.0,-6.3,.,.
CCCCC(=O)N[C@H]1CC[C@@]23CCCN2C(=O)CCC[C@H]3[C@H]1CCC,.,-8.0,.,.,.,.,.
O=C1c2cc([N+](=O)[O-])cc3cc([N+](=O)[O-])cc(c23)C(=O)N1c1ccccn1,.,-16.3,-5.5,-12.0,8.0,-2.3,0.6
CN(C)[C@@H]1CCN(c2ccc3c(c2)O[C@H]2CCN(C2)S3(=O)=O)C1,.,0.2,.,.,.,.,.
N/C(=N\C(=O)OCc1ccccc1)N(CC#CC1=CCCCC1)CC1CC1,.,2.9,.,.,.,.,.
O=C(NC(Cc1ccccc1)C(=O)O)/C(=C/c1ccccc1)NC(=O)c1ccco1 (stereo unspecified),16.1*,-5.5,-4.0,2.4,-13.4,7.7,0.1
O=C(Cc1ccsc1)N1CCc2c([nH]c3ccccc23)C1c1ccccn1 (stereo unspecified),15.7*,1.2,0.6,-0.5,-5.8,-0.7,0.3
Cc1ccc(NC(=O)CSc2nn(-c3ccccc3)c(=S)s2)cc1S(=O)(=O)N(C)C,71.5*,-1.5,-2.2,-4.0,-18.2,93.1*,-0.4
COCCn1nnnc1C(C(C)C)N(Cc1ccccc1)Cc1cc2cc(OC)ccc2[nH]c1=O (stereo unspecified),64.8*,0.6,-1.4,.,4.6,60.0*,1.2
O=[N+]([O-])c1cc(S(=O)(=O)N2CCCC2)ccc1NCCc1ccccc1,-0.1,9.3,-2.0,2.1,-18.7,.,.
CCOC(=O)c1ccc(NC(=O)c2n[nH]c(=O)c3ccccc23)cc1,-0.2,21.0,-2.0,5.8,-4.6,.,.
CCN(Cc1ccccc1)c1ccc(/C=N/NC(=O)c2cccc(S(=O)(=O)N3CCOCC3)c2)cc1,23.6*,-3.5,2.1,1.6,-17.9,88.5*,-2.1
COC(=O)c1c(-c2ccc(OC)cc2)sc2cc3c(cc12)OCO3,12.9*,-1.4,0.3,0.3,-125.5,18.0*,0.1
SMILES,GalR3 antagonist,NR1D1 modulator,PG9 Ab binder,NR2E3 ag-1,NR2E3 ag-2,GalR3 antag conf,CNG parental
CC(=O)OCC1OC(n2c(S)c(C#N)c(-c3ccccc3)c(C#N)c2=O)C(OC(C)=O)C(OC(C)=O)C1OC(C)=O (stereo unspecified),57.2*,5.4,-1.0,.,18.1,86.6*,0.6
COc1cc(/C=N\NC(=O)c2ccc(-c3ccccc3)cc2)cc(Br)c1O,14.5*,-4.9,-4.7,4.4,-11.1,40.8*,0.1
CC(=O)OCC1OC(c2ccccc2)C(OC(C)=O)C(OC(C)=O)C1OC(C)=O (stereo unspecified),-1.8,-2.0,-2.7,1.3,-5.3,.,.
C=CCN1C(=O)[C@H](CC(=O)NCc2ccc(C)o2)[C@@]2(C(=O)OCC)CCCC=C12,.,-0.6,.,.,.,.,.
O=C(C(=O)N1CCC(Cc2ccccc2)CC1)c1ccccc1,15.6*!,5.4,1.5,.,.,-1.7,-0.2
CCOC(=O)c1sc(NC(=O)c2ccc(OC)cc2)nc1C,-2.5,15.9,1.7,-1.6,-3.6,.,.
O=C(Nc1ccc(Cl)cc1)c1cccc(N2C(=O)C3C4CCC(C4)C3C2=O)c1 (stereo unspecified),92.0*,0.9,0.1,-0.6,2.9,-0.9,0.0
C[N+](C)(C)C/C=C1/COCO1,19.5*,-1.4,1.3,-0.5,25.8,13.4*,0.3
CCCCN1CCS(=O)(=O)N(Cc2cn(Cc3cccc(Cl)c3)nn2)C(C(=O)OC)C1 (stereo unspecified),.,4.0,.,.,.,.,.
O=c1cc(-c2ccccc2)[nH]c2ccc(F)cc12,20.4*,-3.6,1.1,0.3,-34.9,5.4,1.1
COc1ccccc1C(=O)Nc1nnc([C@H]2C[C@H](O)[C@@H](CO)O2)s1,24.6*,0.3,3.4,.,-1.2,-1.9,0.3
Cc1ccccc1NC(=O)CN1CCN(c2nc(-c3ccccc3)cs2)CC1,.,-2.1,.,.,.,.,.
COC(=O)C1CCN(Cc2ccc(OCCCN3CCN(c4ccc([N+](=O)[O-])cc4)CC3)cc2)CC1,13.4*,7.5,0.3,1.6,8.2,114.4*,3.1*
COc1ccc2[nH]c(=O)c(CN(Cc3ccco3)C(c3nnnn3Cc3ccccc3)C(C)C)cc2c1 (stereo unspecified),13.2*,-4.6,-0.6,2.7,-6.3,0.4,0.5
COc1ccc(C(=O)NCC(=O)OCC(=O)c2ccc3c(c2)NC(=O)CO3)cc1OC,72.5*,-1.1,0.0,5.4,5.4,-2.4,-0.1
CCNC(=O)OCCN1C(=O)CCC12CCC(c1ccc(Cl)cc1)CC2 (stereo unspecified),.,3.9,.,.,.,.,.
O=C(c1cccc(F)c1F)N(Cc1ccccn1)CC1CCCO1 (stereo unspecified),.,-2.3,.,.,.,.,.
